# In ChEMBL document CHEMBL5724801, “EUbOPEN Chemogenomics Library - Multiplex” (2024):
# “And” between values parts separate entries of the source, which are not always exact repeats. Equal entries are not always repeated.
# Assays:
# Fibroblast = assay: Multiplex assay against human fibroblast; format: toxicity, cell-based
# How it was run: (§1)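 Compound was added to live cells that had been stained at seeding with Hoechst33342, BioTracker Green Microtubule Cytoskeleton Dye, MitoTracker Red and Annexin V Alexa Fluor 680, and imaging followed on a CQ1 microscope at 37°C and 5% CO2. CellPathfinder machine-learning gating divided cells into Hoechst high-intensity objects or normal cells, normal cells into healthy, pyknosed or fragmented nuclei, and pyknosed cells into mitotic or apoptotic. Tubulin, mitochondrial-mass and membrane-permeability phenotypes are per cents of healthy-nucleus cells.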
# HEK-293T = assay: Multiplex assay against HEK293T; format: toxicity, cell-based; conditions: human; how it was run: as §1
# [1] = 12 h, 1 µM, compound concentration 1 uM
# [2] = 12 h, 10 µM, compound concentration 10 uM
# [3] = 24 h, 1 µM, compound concentration 1 uM
# [4] = 24 h, 10 µM, compound concentration 10 uM
# [5] = 48 h, 1 µM, compound concentration 1 uM
# [6] = 48 h, 10 µM, compound concentration 10 uM
smiles,measurement,setting,value
CC(C)(C)c1cc(C(C)(C)C)c(NC(=O)c2c[nH]c3ccccc3c2=O)cc1O [IVACAFTOR],Population Apoptotic (%),Fibroblast; [1],10.53% and 22.22%
same,Population Healthy Nuclei (%),Fibroblast; [1],60.13% and 75%
same,Population Hoechst High Intensity Objects (%),Fibroblast; [1],0%
same,Population Membrane Permeable-Phenotype (%),Fibroblast; [1],1.09% and 0.74%
same,Population Mitotic Cells (%),Fibroblast; [1],89.47% and 77.78%
same,Population Normal (%),Fibroblast; [1],100%
same,Population Pyknosed Nuclei (%),Fibroblast; [1],24.84% and 20%
same,Population Tubulin-Different-Phenotype (%),Fibroblast; [1],15.22% and 9.63%
same,Total Cell Count,Fibroblast; [1],153 and 180
same,Population Apoptotic (%),Fibroblast; [2],15.07% and 33.33%
same,Population Fragmented Nuclei (%),Fibroblast; [2],15.18% and 7.21%
same,Population Healthy Nuclei (%),Fibroblast; [2],46.6% and 73.87%
same,Population Hoechst High Intensity Objects (%),Fibroblast; [2],0%
same,Population Membrane Permeable-Phenotype (%),Fibroblast; [2],0% and 3.05%
same,Population Mitochondria Different-Phenotype (%),Fibroblast; [2],21.35% and 13.41%
same,Population Mitotic Cells (%),Fibroblast; [2],84.93% and 66.67%
same,Population Normal (%),Fibroblast; [2],100%
same,Population Pyknosed Nuclei (%),Fibroblast; [2],38.22% and 18.92%
same,Population Tubulin-Different-Phenotype (%),Fibroblast; [2],24.72% and 29.27%
same,Total Cell Count,Fibroblast; [2],191 and 222
same,Population Apoptotic (%),Fibroblast; [3],2.7% and 8%
same,Population Fragmented Nuclei (%),Fibroblast; [3],9.82% and 4.92%
same,Population Healthy Nuclei (%),Fibroblast; [3],67.48% and 81.42%
same,Population Hoechst High Intensity Objects (%),Fibroblast; [3],0%
same,Population Membrane Permeable-Phenotype (%),Fibroblast; [3],3.64% and 2.01%
same,Population Mitochondria Different-Phenotype (%),Fibroblast; [3],10.91% and 10.07%
same,Population Mitotic Cells (%),Fibroblast; [3],97.3% and 92%
same,Population Normal (%),Fibroblast; [3],100%
same,Population Pyknosed Nuclei (%),Fibroblast; [3],22.7% and 13.66%
same,Population Tubulin-Different-Phenotype (%),Fibroblast; [3],11.82% and 11.41%
same,Total Cell Count,Fibroblast; [3],163 and 183
same,Population Apoptotic (%),Fibroblast; [4],13.85% and 28.57%
same,Population Fragmented Nuclei (%),Fibroblast; [4],9.6% and 8.97%
same,Population Healthy Nuclei (%),Fibroblast; [4],53.67% and 78.48%
same,Population Hoechst High Intensity Objects (%),Fibroblast; [4],0%
same,Population Membrane Permeable-Phenotype (%),Fibroblast; [4],2.11% and 0.57%
same,Population Mitochondria Different-Phenotype (%),Fibroblast; [4],21.05% and 24.57%
same,Population Mitotic Cells (%),Fibroblast; [4],86.15% and 71.43%
same,Population Normal (%),Fibroblast; [4],100%
same,Population Pyknosed Nuclei (%),Fibroblast; [4],36.72% and 12.56%
same,Population Tubulin-Different-Phenotype (%),Fibroblast; [4],45.26% and 44%
same,Total Cell Count,Fibroblast; [4],177 and 223
same,Population Fragmented Nuclei (%),Fibroblast; [5],10.22% and 4.66%
same,Population Healthy Nuclei (%),Fibroblast; [5],83.33% and 86.53%
same,Population Hoechst High Intensity Objects (%),Fibroblast; [5],0%
same,Population Membrane Permeable-Phenotype (%),Fibroblast; [5],1.94% and 0%
same,Population Mitotic Cells (%),Fibroblast; [5],75% and 94.12%
same,Population Normal (%),Fibroblast; [5],100%
same,Population Pyknosed Nuclei (%),Fibroblast; [5],6.45% and 8.81%
same,Population Tubulin-Different-Phenotype (%),Fibroblast; [5],7.74% and 11.98%
same,Total Cell Count,Fibroblast; [5],186 and 193
same,Population Apoptotic (%),Fibroblast; [6],21.88% and 28.57%
same,Population Fragmented Nuclei (%),Fibroblast; [6],11.48% and 7.92%
same,Population Healthy Nuclei (%),Fibroblast; [6],73.21% and 86.25%
same,Population Hoechst High Intensity Objects (%),Fibroblast; [6],0%
same,Population Membrane Permeable-Phenotype (%),Fibroblast; [6],0.65% and 0.97%
same,Population Mitochondria Different-Phenotype (%),Fibroblast; [6],25.49% and 13.53%
same,Population Mitotic Cells (%),Fibroblast; [6],78.12% and 71.43%
same,Population Normal (%),Fibroblast; [6],100%
same,Population Pyknosed Nuclei (%),Fibroblast; [6],15.31% and 5.83%
same,Population Tubulin-Different-Phenotype (%),Fibroblast; [6],24.18% and 39.61%
same,Total Cell Count,Fibroblast; [6],209 and 240
same,Population Apoptotic (%),HEK-293T; [1],10.06% and 8.26%
same,Population Fragmented Nuclei (%),HEK-293T; [1],0% and 2.11%
same,Population Healthy Nuclei (%),HEK-293T; [1],51.67% and 21.13%
same,Population Hoechst High Intensity Objects (%),HEK-293T; [1],0.3% and 0%
same,Population Membrane Permeable-Phenotype (%),HEK-293T; [1],0.59% and 0%
same,Population Mitochondria Different-Phenotype (%),HEK-293T; [1],31.76% and 13.33%
same,Population Mitotic Cells (%),HEK-293T; [1],89.94% and 91.74%
same,Population Normal (%),HEK-293T; [1],99.7% and 100%
same,Population Pyknosed Nuclei (%),HEK-293T; [1],48.33% and 76.76%
same,Total Cell Count,HEK-293T; [1],330 and 142
same,Population Apoptotic (%),HEK-293T; [2],31.3% and 21.05%
same,Population Fragmented Nuclei (%),HEK-293T; [2],2.9% and 1.94%
same,Population Hoechst High Intensity Objects (%),HEK-293T; [2],0.72% and 0%
same,Population Membrane Permeable-Phenotype (%),HEK-293T; [2],0%
same,Population Mitochondria Different-Phenotype (%),HEK-293T; [2],27.01% and 57.89%
same,Population Mitotic Cells (%),HEK-293T; [2],68.7% and 78.95%
same,Population Normal (%),HEK-293T; [2],99.28% and 100%
same,Population Pyknosed Nuclei (%),HEK-293T; [2],47.46% and 85.81%
same,Total Cell Count,HEK-293T; [2],278 and 155
same,Population Apoptotic (%),HEK-293T; [3],15.6% and 17.89%
same,Population Fragmented Nuclei (%),HEK-293T; [3],0.58% and 1.37%
same,Population Healthy Nuclei (%),HEK-293T; [3],78.42% and 33.56%
same,Population Hoechst High Intensity Objects (%),HEK-293T; [3],0%
same,Population Membrane Permeable-Phenotype (%),HEK-293T; [3],0.49% and 2.04%
same,Population Mitochondria Different-Phenotype (%),HEK-293T; [3],13.02% and 8.16%
